Drawing on ChEMBL document CHEMBL1687894, “Design, synthesis and evaluation of 3-methylene-substituted indolinones as antimalarials” (Eur J Med Chem, 2011), this text covers IC50 for 25 compounds.

In general, pIC50 refers to −log10 of the IC50, conventionally taken in molar units.

In assay [1] the target is T1, Falcipain 2 (Plasmodium falciparum, UniProt Q9N6S8).
T1 sequence (Q9N6S8 whole entry): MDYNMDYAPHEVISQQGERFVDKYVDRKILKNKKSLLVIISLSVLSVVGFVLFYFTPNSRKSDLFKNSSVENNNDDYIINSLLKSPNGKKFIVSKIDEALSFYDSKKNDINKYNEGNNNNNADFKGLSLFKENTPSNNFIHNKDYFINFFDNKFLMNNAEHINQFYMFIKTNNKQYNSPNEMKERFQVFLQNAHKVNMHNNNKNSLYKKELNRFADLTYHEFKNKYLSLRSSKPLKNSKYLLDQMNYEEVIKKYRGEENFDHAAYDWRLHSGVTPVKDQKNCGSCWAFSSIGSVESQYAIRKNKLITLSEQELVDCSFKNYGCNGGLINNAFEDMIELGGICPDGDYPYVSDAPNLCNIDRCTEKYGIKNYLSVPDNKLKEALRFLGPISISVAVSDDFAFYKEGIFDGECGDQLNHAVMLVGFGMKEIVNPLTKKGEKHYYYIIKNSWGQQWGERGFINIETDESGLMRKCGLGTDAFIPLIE
Put plainly: Inhibition of Plasmodium falciparum falcipain 2 incubated with compound for 10 mins before addition of 25 uM Z-Leu-Arg-AMC substrate by fluorescence spectrophotometry. The method in brief: (§1)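 Run at 25 °C in 100 mM sodium acetate pH 6.0 with 5 mM DTT and 0.75% DMSO. Enzyme was preincubated 10 min with compound diluted from DMSO, then Z-Leu-Arg-AMC was added and fluorescence was read immediately. Eight inhibitor concentrations were made by fivefold serial dilution. IC50 was fitted to percent inhibition versus a no-inhibitor control against log concentration.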

Assay [2] concerns Plasmodium falciparum. Put plainly: Antiplasmodial activity against chloroquine-resistant Plasmodium falciparum W2 infected in human red blood cells assessed as inhibition of ring-stage parasite growth after 48 hrs by flow cytometry. As to conditions: W2, 48 h. Format: functional, organism-based. On the technique in general: Flow cytometry measures light scatter and fluorescence of single cells or particles in a stream.

The target of assay [3] is T2, Cysteine protease falcipain-3 (Plasmodium falciparum, UniProt Q9NAW4).
T2 sequence (Q9NAW4 whole entry): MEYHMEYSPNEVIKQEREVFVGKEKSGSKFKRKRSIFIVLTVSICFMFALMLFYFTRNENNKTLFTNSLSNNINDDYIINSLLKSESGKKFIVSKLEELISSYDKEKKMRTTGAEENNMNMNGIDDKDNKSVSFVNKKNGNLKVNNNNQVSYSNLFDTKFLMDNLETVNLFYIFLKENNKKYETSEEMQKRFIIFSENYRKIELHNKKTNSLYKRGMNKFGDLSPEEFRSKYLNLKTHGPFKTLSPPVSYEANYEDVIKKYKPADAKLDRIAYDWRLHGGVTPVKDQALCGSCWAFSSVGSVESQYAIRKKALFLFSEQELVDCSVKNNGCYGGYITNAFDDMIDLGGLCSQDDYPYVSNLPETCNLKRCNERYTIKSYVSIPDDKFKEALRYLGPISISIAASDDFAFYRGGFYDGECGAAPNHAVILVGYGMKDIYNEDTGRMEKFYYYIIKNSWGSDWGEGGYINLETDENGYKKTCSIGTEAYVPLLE
Put plainly: Inhibition of Plasmodium falciparum falcipain 3 incubated with compound for 10 mins before addition of 25 uM Z-Leu-Arg-AMC substrate by fluorescence spectrophotometry. Put shortly:
as §1

Each structure is given as a SMILES string. pIC50: −log10 of the molar value.

For the compound `O=C1Nc2ccccc2C1=CNCCCNc1ccnc2cc(Cl)ccc12`, the values for the pIC50 in assay [1] and in assay [2] were under 4.30 and 6.38, respectively.
The like results for `CCOC(=O)CNC=C1C(=O)Nc2ccccc21` were, in that order, under 4.30 and 4.97.
The like results for `CN(C)C=C1C(=O)Nc2ccccc21` were, in that order, under 4.30 and under 4.30.
The like results for `CN(C)C=C1C(=O)Nc2ccc(Cl)cc21` were, in that order, under 4.30 and under 4.30.
For the compound `CN(C)C=C1C(=O)Nc2cc(Cl)ccc21`, the negative-log IC50 (pIC50) in assay [1] and in assay [2] was under 4.30 throughout.
In the case of `CN(C)C=C1C(=O)Nc2c(Cl)cccc21`, the pIC50 in assay [1] and in assay [2] was under 4.30 in each case.
For `CN(C)C=C1C(=O)N(C)c2ccccc21`, the pIC50 in assay [1] and in assay [2] was under 4.30 each time.
Take `O=C1Nc2ccccc2C1=CSCc1ccccc1`: the figures for the pIC50 in assay [1] and in assay [2] were under 4.30 and under 5.00, respectively.
The like results for `O=C1Nc2ccccc2C1=CNc1ccccc1` were, in that order, under 4.30 and under 5.00.
For the compound `CCOC(=O)[C@H](Cc1ccccc1)NC=C1C(=O)Nc2ccccc21`, the pIC50 in assay [1] is under 4.30; in assay [2], under 5.00.
For the compound `CC(C)CCNC(=O)[C@H](CC(C)C)NC=C1C(=O)Nc2ccccc21`, the pIC50 in assay [3] was under 4.30; in assay [1], under 4.30; in assay [2], 4.51.
On to `CC(C)CCNC(=O)[C@H](CC(C)C)NC=C1C(=O)Nc2ccc(Cl)cc21`, for which the pIC50 was under 4.30 in assay [3], 4.36 in assay [1] and 4.73 in assay [2].
The like results for `CC(C)CCNC(=O)[C@H](CC(C)C)NC=C1C(=O)Nc2cc(Cl)ccc21` were, in that order, under 4.30, 4.31 and 4.80.
The like results for `CC(C)CCNC(=O)[C@H](CC(C)C)NC=C1C(=O)Nc2c(Cl)cccc21` were, in that order, under 4.30, 4.38 and 4.81.
The like results for `CC(C)CCNC(=O)[C@H](CC(C)C)NC=C1C(=O)N(C)c2ccccc21` were, in that order, under 4.30, under 4.30 and 4.63.
Regarding `CC(C)CCNC(=O)CNC=C1C(=O)Nc2ccccc21`, the pIC50 in assay [3] was under 4.30; in assay [1], under 4.30; in assay [2], 4.57.
As for `CC(C)CCNC(=O)[C@H](CCc1ccccc1)NC=C1C(=O)Nc2ccccc21`, the pIC50 in assay [3] was under 4.30; in assay [1] it was 4.30; in assay [2] it was 4.73.
The like results for `CC(C)CCNC(=O)[C@H](Cc1ccccc1)NC=C1C(=O)Nc2ccc(Cl)cc21` were, in that order, under 4.30, 4.36 and under 4.30.
The like results for `CC(C)CCNC(=O)[C@H](CCc1ccccc1)NC=C1C(=O)Nc2c(Cl)cccc21` were, in that order, under 4.30, 4.36 and 4.87.
As for `O=C1Nc2ccc(Cl)cc2C1=CNCCCNc1ccnc2cc(Cl)ccc12`, the pIC50 is under 4.30 in assay [1] and 6.70 in assay [2].
The like results for `O=C1Nc2cc(Cl)ccc2C1=CNCCCNc1ccnc2cc(Cl)ccc12` were, in that order, under 4.30 and 6.74.
In the case of `O=C1Nc2c(Cl)cccc2C1=CNCCCNc1ccnc2cc(Cl)ccc12`, the figures for the pIC50 in assay [1] and in assay [2] were under 4.30 and 6.77, respectively.
The like results for `CN1C(=O)C(=CNCCCNc2ccnc3cc(Cl)ccc23)c2ccccc21` were, in that order, under 4.30 and 6.54.
As to `O=C1Nc2c(Cl)cccc2C1=CNCCNc1ccnc2cc(Cl)ccc12`, the pIC50 in assay [2] is 6.85.
Turning to `CC(C)C[C@H](NC(=O)[C@H]1O[C@@H]1C(=O)O)C(=O)NCCCCN=C(N)N` [E-64], the pIC50 in assay [3] was 6.32; in assay [1] it was 6.95.
